Assay results from different studies.
Compare with care: the assays were run in different laboratories.
Target: Serine/threonine-protein kinase 16 (STK16, Homo sapiens, UniProt O75716)

| Compound | read-out | mode | method | tested at | endpoint | result |
| --- | --- | --- | --- | --- | --- | --- |
| O=C1Nc2ccc(Cl)cc2C1=Cc1cc(Cl)c(O)c(Cl)c1 | cell-free assay | – | – | 0.5 µM | remaining signal | 90.2% |
| Cc1sc(C(=O)NC2COC2)cc1-n1cc(NC(=O)Nc2c(F)cccc2Cl)cn1 | enzyme activity | inhibitor | – | 10 µM | remaining activity | 94.4% |
| COc1cc(-c2cc(-c3ccc(N4CCNCC4)cc3)cnc2C)cc(OC)c1OC | enzyme activity | inhibitor | – | 1 µM | inhibition | 8% |
| CCCCNc1ncc2c(-c3ccc(F)cc3)nn(C[C@H]3CC[C@H](N)CC3)c2n1 | target engagement in cells | inhibitor | chemoproteomics | 20 mM | inhibition | 56.4% |
| FC(F)(F)Oc1cccc(-c2cnc3ccc(-c4ccncc4)nn23)c1 | enzyme activity | inhibitor | radiometric | 5 µM | activity vs control | 118% |
| O=C(O)c1cc(-c2ccc(C3CCNCC3)cc2)c2ccc(-c3ccc(C(F)(F)F)cc3)cc2c1 | cell-free assay | – | competition with immobilised ligand | 1 µM | remaining binding | 100% |
| COc1cc(Cl)c(C(=O)N[C@@H](CN[C@H]2CC[C@@H](N)CC2)Cc2ccc(C#N)cc2)cc1-c1ccc(CN[C@H](C)c2ccc(C)cc2)o1 | enzyme activity | inhibitor | – | 1 µM | remaining activity | 95% |
| Cc1ccc(C(=O)Nc2ccc(CN3CCN(C)CC3)c(C(F)(F)F)c2)cc1C#Cc1cnc2cccnn12 | enzyme activity | inhibitor | – | 23.5 nM | remaining activity | 94% |
| CN(C(=O)c1ccccc1)c1cc(N(C)c2ccc3c(c2)CCc2ccc(C(=O)NCCN4CCOCC4)cc2C3=O)ccc1F | cell-free assay | – | competition with immobilised ligand | 1 µM | remaining binding | 93% |
| O=C(Nc1cnn(-c2csc(C(=O)NC3COC3)c2)c1)Nc1ccccc1Cl | enzyme activity | inhibitor | – | 5 µM | remaining activity | 98.6% |
| Cn1cncc1C1=CN(c2ncnc3[nH]cnc23)CCS1 | enzyme activity | inhibitor | radiometric | 2 µM | inhibition | 49.5% |
| COc1cc(Nc2cnc(C#N)c(O[C@H](C)CN(C)C)n2)ncc1-c1cnn(C)c1 | enzyme activity | inhibitor | radiometric | 10 µM | remaining activity | 91% |
| Cn1cnc(Br)c1C1=CN(c2ncnc3[nH]cnc23)CCS1 | enzyme activity | inhibitor | radiometric | 2 µM | inhibition | 67.8% |
| CCS(=O)(=O)c1cc2cc(C[C@@](O)(CC(C)(C)c3ccc(F)cc3C(N)=O)C(F)(F)F)[nH]c2cn1 | cell-free assay | – | competition with immobilised ligand | 1 µM | remaining binding | 91% |
| Nc1ncnc2occ(-c3ccc(NC(=O)Nc4cc(C(F)(F)F)ccc4F)cc3)c12 | cell-free assay | inhibitor | – | 20 µM | remaining signal | 84% |
| CC(=O)Nc1c(C(C)=O)c(=O)n(C)c2nc(-c3ccc(Cl)cc3Cl)c(-c3ccc(Cl)cc3)cc12 | cell-free assay | – | competition with immobilised ligand | 1 µM | remaining binding | 100% |
| CNC(=O)c1cc(Oc2ccc(NC(=O)Nc3ccc(Cl)c(C(F)(F)F)c3)cc2)ccn1 | cell-free assay | – | – | 0.5 µM | remaining signal | 105% |
| O=C(NCc1ncc(C(F)(F)F)cc1Cl)c1ccc2c(c1)C1(CCS(=O)(=O)CC1)[C@@H](C1CC1)N2S(=O)(=O)c1ccc(F)cc1 | cell-free assay | – | competition with immobilised ligand | 1 µM | remaining binding | 99% |
| N#CCCc1ccc2c(c1)-c1[nH]c3ccc([N+](=O)[O-])cc3c1CC(=O)N2 | cell-free assay | – | – | 0.5 µM | remaining signal | 87% |
